According to ChEMBL document CHEMBL2380254, “Optimization of tocotrienols as antiproliferative and antimigratory leads” (Eur J Med Chem, 2013):

How the values were obtained:
MCF7 = assay: Antiproliferative activity against human MCF7 cells by MTT assay; format: functional, cell-based
Procedure, shortened: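 Cells plated at 8 × 10^3/well (MDA-MB-231) or 10^4/well (MCF7) in 96-well plates. Compounds fed in media with 5% FBS (MDA-MB-231) or 1% FBS (MCF7). MTT read-out of viable cells.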

MDA-MB-231 = assay: Growth inhibition of human MDA-MB-231 cells assessed as cell growth at 10 uM after 48 hrs by sulforhodamine B assay; format: functional; conditions: MDA-MB-231, 48 h, read-out: Activity
Procedure, shortened: (§1)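 Single-dose NCI-60 screen: adherent cells in RPMI 1640 with 5% FBS were exposed to 10 µM for 48 h at 37 °C after a 24 h preincubation. They were fixed in situ with cold TCA (10% final), stained with 0.4% SRB in 1% acetic acid, solubilized in 10 mM Tris base, and read at 515 nm. Percent growth was taken relative to time-zero and control plates.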

ACHN = assay: Growth inhibition of human ACHN cells assessed as cell growth at 10 uM after 48 hrs by sulforhodamine B assay; format: functional; conditions: read-out: Activity
Procedure, shortened: (§2)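 NCI-60 single-dose screen at 10 µM: cells in RPMI 1640 with 5% FBS, preincubated 24 h, then exposed 48 h at 37 °C. TCA fixation (16% final for suspension cells), SRB staining, absorbance 515 nm. Percent growth relative to time-zero and untreated control plates; negative values indicate cell kill.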

OVCAR-3 = assay: Growth inhibition of human OVCAR3 cells assessed as cell growth at 10 uM after 48 hrs by sulforhodamine B assay; format: functional; conditions: OVCAR-3, 48 h, read-out: Activity; procedure, shortened: as §1
SK-MEL-2 = assay: Growth inhibition of human SK-MEL-2 cells assessed as cell growth at 10 uM after 48 hrs by sulforhodamine B assay; format: functional; conditions: SK-MEL-2, 48 h, read-out: Activity; procedure, shortened: as §1
SF-295 = assay: Growth inhibition of human SF295 cells assessed as cell growth at 10 uM after 48 hrs by sulforhodamine B assay; format: functional; conditions: SF-295, 48 h, read-out: Activity; procedure, shortened: as §1
SW-620 = assay: Growth inhibition of human SW620 cells assessed as cell growth at 10 uM after 48 hrs by sulforhodamine B assay; format: functional; conditions: SW-620, 48 h, read-out: Activity
Procedure, shortened: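 Single-dose NCI-60 test at 10 µM. Cells were grown in RPMI 1640 with 5% FBS and 2 mM L-glutamine, preincubated 24 h, with T0 plates TCA-fixed. Exposure was 48 h at 37 °C, 5% CO2. Cells were fixed with cold TCA (final 10%, 4 °C, 60 min), stained with SRB and read at 515 nm. Percent growth was taken relative to T0 and untreated control; negative values denote cell kill.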

NCI-H23 = assay: Growth inhibition of human NCI-H23 cells assessed as cell growth at 10 uM after 48 hrs by sulforhodamine B assay; format: functional; conditions: NCI-H23, 48 h, read-out: Activity; procedure, shortened: as §1
NCI-H226 = assay: Growth inhibition of human NCI-H226 cells assessed as cell growth at 10 uM after 48 hrs by sulforhodamine B assay; format: functional; conditions: NCI-H226, 48 h, read-out: Activity; procedure, shortened: as §1
HOP-62 = assay: Growth inhibition of human HOP62 cells assessed as cell growth at 10 uM after 48 hrs by sulforhodamine B assay; format: functional; conditions: HOP-62, 48 h, read-out: Activity; procedure, shortened: as §2
HL-60(TB) = assay: Growth inhibition of human HL-60(TB) cells assessed as cell growth at 10 uM after 48 hrs by sulforhodamine B assay; format: functional; conditions: HL-60, 48 h, read-out: Activity
Procedure, shortened: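 NCI-60 single-dose screen run at 10 µM on HL-60(TB) suspension cells in RPMI 1640 with 5% FBS and 2 mM L-glutamine. Cells were preincubated for 24 h, with a time-zero plate fixed then. Exposure lasted 48 h at 37 °C. Settled cells were fixed with TCA (16% final), stained with SRB and read at 515 nm. Percent growth is relative to control and T0.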

MDA-MB-468 = assay: Growth inhibition of human MDA-MB-468 cells after 48 hrs by sulforhodamine B assay; format: functional; conditions: MDA-MB-468, 48 h
Procedure, shortened: (§3)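 NCI-60 panel cells grown in RPMI 1640 with 5% FBS and 2 mM L-glutamine, seeded at 5000–40,000 cells/well and preincubated 24 h. Five 10-fold dilutions (0.001–100 µM) from DMSO stocks were added for 48 h at 37 °C. Adherent cells were fixed with cold TCA (10% final) for 60 min at 4 °C, stained with 0.4% SRB, and read at 515 nm. GI50 was set where 100×(T−T0)/(C−T0)=50.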

T47D = assay: Growth inhibition of human T47D cells after 48 hrs by sulforhodamine B assay; format: functional
Procedure, shortened: (§4)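 NCI-60 five-dose screen. Cells were grown in RPMI 1640 with 5% FBS and 2 mM L-glutamine, plated at 5000–40,000 cells/well and incubated 24 h before dosing, with T0 plates TCA-fixed. DMSO stocks were diluted to doses of […] and exposed 48 h at 37 °C, 5% CO2. Cells were fixed with cold TCA (final 10%, 60 min, 4 °C), stained with 0.4% SRB in 1% acetic acid for 10 min, solubilized in 10 mM trizma base and read at 515 nm. GI50 is where 100×(T−T0)/(C−T0)=50.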

PC-3 = assay: Growth inhibition of human PC3 cells after 48 hrs by sulforhodamine B assay; format: functional; conditions: PC-3, 48 h; procedure, shortened: as §3
UO-31 = assay: Growth inhibition of human UO31 cells after 48 hrs by sulforhodamine B assay; format: functional; conditions: UO-31, 48 h; procedure, shortened: as §4
SN12C = assay: Growth inhibition of human SN12C cells after 48 hrs by sulforhodamine B assay; format: functional; procedure, shortened: as §4
786-0 = assay: Growth inhibition of human 786-0 cells after 48 hrs by sulforhodamine B assay; format: functional; conditions: 786-0, 48 h
Procedure, shortened: (§5)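 NCI-60 screen: cells in RPMI 1640 with 5% FBS and 2 mM glutamine, 5000–40,000 cells/well, preincubated 24 h. Five concentrations (10-fold dilutions; 100 to 0.001 µM) applied for 48 h at 37 °C. TCA fixation, SRB stain, absorbance at 515 nm. Time-zero plates included; GI50 where 100×(T−T0)/(C−T0)=50.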

HT-29 = assay: Growth inhibition of human HT-29 cells after 48 hrs by sulforhodamine B assay; format: functional; conditions: HT-29, 48 h; procedure, shortened: as §5
HCT-15 = assay: Growth inhibition of human HCT15 cells after 48 hrs by sulforhodamine B assay; format: functional; conditions: HCT-15, 48 h; procedure, shortened: as §5
RPMI-8226 = assay: Growth inhibition of human RPMI8226 cells assessed as cell growth at 10 uM after 48 hrs by sulforhodamine B assay; format: functional; conditions: RPMI-8226, 48 h, read-out: Activity
Procedure, shortened: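 Single 10 µM dose applied to suspension cells in RPMI 1640 with 5% FBS and 2 mM L-glutamine for 48 h at 37 °C. Settled cells were fixed with 80% TCA (16% final), stained with SRB, and read at 515 nm. Percent growth was calculated against time-zero and untreated control optical densities.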

RXF 393 = assay: Growth inhibition of human RXF393 cells assessed as cell growth at 10 uM after 48 hrs by sulforhodamine B assay; format: functional; conditions: RXF 393, 48 h, read-out: Activity; procedure, shortened: as §1

SMILES	IC50 (MCF7) [µM]	growth at 10 µM (MDA-MB-231) [%]	growth at 10 µM (ACHN) [%]	growth at 10 µM (OVCAR-3) [%]	growth at 10 µM (SK-MEL-2) [%]	growth at 10 µM (SF-295) [%]	growth at 10 µM (SW-620) [%]	growth at 10 µM (NCI-H23) [%]	growth at 10 µM (NCI-H226) [%]	growth at 10 µM (HOP-62) [%]	growth at 10 µM (HL-60(TB)) [%]	growth at 10 µM (RPMI-8226) [%]	growth at 10 µM (RXF 393) [%]	further results
CC(C)=CCC/C(C)=C/CC/C(C)=C/CC[C@]1(C)CCc2c3c(cc(C)c2O1)OCN(CCc1ccc(O)cc1)C3	18.2	46.9	91	36.4	116	102	-95.2	27.2	88.7	-31.3	31.2	–	–	GI50 (MDA-MB-468): 1.55 µM; GI50 (T47D): 6.06 µM; GI50 (PC-3): 5.07 µM; GI50 (UO-31): 4.42 µM; GI50 (SN12C): 4.9 µM; GI50 (786-0): 6.61 µM; GI50 (HT-29): 3.53 µM; GI50 (HCT-15): 5.87 µM
CC(C)=CCC/C(C)=C/CC/C(C)=C/CC[C@]1(C)CCc2c3c(cc(C)c2O1)OCN(C1CCN(Cc2ccccc2)CC1)C3	–	18.2	83.2	-47.9	109	93.2	100	38.7	101	111	-18.9	14.6	–	GI50 (MDA-MB-468): 1.41 µM; GI50 (T47D): 2.18 µM; GI50 (PC-3): 0.581 µM; GI50 (UO-31): 1.51 µM; GI50 (SN12C): 1.46 µM; GI50 (786-0): 1.52 µM; GI50 (HT-29): 1.84 µM; GI50 (HCT-15): 4.03 µM
COc1ccc(CCNCc2c(O)c(C)c(C)c3c2CC[C@@](C)(CC/C=C(\C)CC/C=C(\C)CCC=C(C)C)O3)cc1OC	–	78.6	97.5	101	113	102	47.2	84.9	106	115	77.7	–	–	–
CC(C)=CCC/C(C)=C/CC/C(C)=C/CC[C@]1(C)CCc2c3c(cc(C)c2O1)OCN(CCCCCCCCCCO)C3	4.6	119	99.1	94.3	86.4	114	104	90.8	89.8	107	62.7	63.2	52.6	–
COc1ccc(CCN2COc3c(C)c(C)c4c(c3C2)CC[C@@](C)(CC/C=C(\C)CC/C=C(\C)CCC=C(C)C)O4)cc1OC	> 20	96.1	95.8	105	120	108	101	102	97	85.7	79.4	64.6	–	–
CC(C)=CCC/C(C)=C/CC/C(C)=C/CC[C@]1(C)CCc2c(CNCCc3ccc(O)cc3)c(O)c(C)c(C)c2O1	–	89.5	98.7	97.1	117	105	101	91.5	105	105	84	–	–	–
CC(C)=CCC/C(C)=C/CC/C(C)=C/CC[C@]1(C)CCc2c3c(c(C)c(C)c2O1)OCN(CCc1ccc(O)cc1)C3	10.6	68.5	99.8	98.2	121	100	48.4	88.2	111	112	72.3	–	–	–
CC(C)=CCC/C(C)=C/CC/C(C)=C/CC[C@]1(C)CCc2c3c(c(C)c(C)c2O1)OCN(CCCCCCCCCCO)C3	19.4	112	92.6	94.8	82.3	111	105	90.9	92.6	90	88	78.8	83.1	–
CC(C)=CCC/C(C)=C/CC/C(C)=C/CC[C@]1(C)CCc2c3c(cc(C)c2O1)OCN(CCCCCCCCCCCCO)C3	> 20	99.8	91.3	89.5	15.3	93.3	95.2	77.3	80.6	86.9	27.6	15.8	34.4	–
CC(C)=CCC/C(C)=C/CC/C(C)=C/CC[C@]1(C)CCc2c3c(c(C)c(C)c2O1)OCN(CCCCCCCCCCCCO)C3	> 20	119	105	109	76.8	93.5	109	104	93.3	104	95	87	92.5	–
CC(C)=CCC/C(C)=C/CC/C(C)=C/CC[C@]1(C)CCc2cc(O)c(C)c(C)c2O1 [GAMMA-TOCOTRIENOL]	7.1	108	100	110	91.3	105	110	92.8	90.8	108	86.5	78	84.1	–
